# Laboratory results reported in ChEMBL document CHEMBL1134010, “Syntheses and antifungal activities of novel 3-amido bearing pseudomycin analogues” (Bioorg Med Chem Lett, 2001).
# Positions of bridges follow the written chain, without caps; N, C: chain ends. Non-standard residues stand in square brackets, D forms with d. Residues, ends and D or L forms follow the SMILES beside them. Groups on a side chain read outwards from the residue. *: point of attachment. Tetradecanoyl(3R-OH) = CCCCCCCCCCC[C@@H](O)CC(=O)*; Asp(3S-OH) = N[C@H](C(=O)O)[C@H](O)C(=O)O; Thr(4-Cl) = N[C@H](C(=O)O)[C@H](O)CCl; aThr = C[C@H](O)[C@H](N)C(=O)O; dDab = NCC[C@@H](N)C(=O)O; Dab = NCC[C@H](N)C(=O)O; Dhb = C/C=C(\N)C(=O)O; X1 = CCN(CC)CCN*
# Columns and labels:
# Format in all cases: functional
# Aspergillus fumigatus = experiment: In vitro minimum inhibitory concentration (MIC) against Aspergillus fumigatus.
# How it was run: (§1)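 Tested against Candida albicans, Cryptococcus neoformans and Aspergillus fumigatus, with PSB as positive control. MIC is taken as the lowest drug concentration giving 90–100% inhibition of visible growth relative to drug-free controls.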
# Candida albicans [1] = experiment: In vitro minimum inhibitory concentration (MIC) against Candida albicans.; how it was run: as §1
# Candida albicans [2] = experiment: In vivo efficacy against murine Candidiasis dosed four times by intraperitoneal administration post-infection using Reed and Muench method.; conditions: ip
# How it was run: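 Systemic candidiasis in mice, with PSB and amphotericin B as positive controls. Analogues were given at 20, 10 and 5 mg/kg, four doses at 0, 4, 24 and 48 post-infection. ED50 is the dose giving 50% survival relative to untreated infected animals, calculated by the Reed and Muench method.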
# Cryptococcus neoformans = experiment: In vitro minimum inhibitory concentration (MIC) against Cryptococcus neoformans.; how it was run: as §1
smiles,measurement,setting,value
C/C=C1\NC(=O)[C@H]([C@H](C)O)NC(=O)[C@H](CCN)NC(=O)[C@H](CCCCN)NC(=O)[C@H](CC(=O)NCCCCCCCCCC)NC(=O)[C@@H](CCN)NC(=O)[C@@H](NC(=O)C[C@H](O)CCCCCCCCCCC)COC(=O)[C@H]([C@H](O)CCl)NC(=O)[C@H]([C@H](O)C(=O)O)NC1=O,MIC,Aspergillus fumigatus,> 20 µg/mL
same,MIC,Candida albicans [1],> 20 µg/mL
same,ED50,Candida albicans [2],> 20 mg/kg
same,MIC,Cryptococcus neoformans,1.25 µg/mL
C/C=C1\NC(=O)[C@H]([C@H](C)O)NC(=O)[C@H](CCN)NC(=O)[C@H](CCCCN)NC(=O)[C@H](CC(=O)NCCCCCCCC)NC(=O)[C@@H](CCN)NC(=O)[C@@H](NC(=O)C[C@H](O)CCCCCCCCCCC)COC(=O)[C@H]([C@H](O)CCl)NC(=O)[C@H]([C@H](O)C(=O)O)NC1=O,MIC,Aspergillus fumigatus,> 20 µg/mL
same,MIC,Candida albicans [1],20 µg/mL
same,ED50,Candida albicans [2],> 20 mg/kg
same,MIC,Cryptococcus neoformans,0.625 µg/mL
C/C=C1\NC(=O)[C@H]([C@H](C)O)NC(=O)[C@H](CCN)NC(=O)[C@H](CCCCN)NC(=O)[C@H](CC(=O)NCCCCCCCCC)NC(=O)[C@@H](CCN)NC(=O)[C@@H](NC(=O)C[C@H](O)CCCCCCCCCCC)COC(=O)[C@H]([C@H](O)CCl)NC(=O)[C@H]([C@H](O)C(=O)O)NC1=O,MIC,Aspergillus fumigatus,> 20 µg/mL
same,MIC,Candida albicans [1],20 µg/mL
same,ED50,Candida albicans [2],> 20 mg/kg
same,MIC,Cryptococcus neoformans,5 µg/mL
C/C=C1\NC(=O)[C@H]([C@@H](C)O)NC(=O)[C@H](CCN)NC(=O)[C@H](CCCCN)NC(=O)[C@H](CC(=O)N[C@@H](CCCN=C(N)N)C(=O)OC)NC(=O)[C@@H](CCN)NC(=O)[C@@H](NC(=O)C[C@H](O)CCCCCCCCCCC)COC(=O)[C@H]([C@H](O)CCl)NC(=O)[C@H]([C@H](O)C(=O)O)NC1=O,MIC,Aspergillus fumigatus,> 20 µg/mL
same,MIC,Candida albicans [1],5 µg/mL
same,ED50,Candida albicans [2],< 5 mg/kg
same,MIC,Cryptococcus neoformans,0.01 µg/mL
C/C=C1\NC(=O)[C@H]([C@H](C)O)NC(=O)[C@H](CCN)NC(=O)[C@H](CCCCN)NC(=O)[C@H](CC(=O)NCCCN(C)C)NC(=O)[C@@H](CCN)NC(=O)[C@@H](NC(=O)C[C@H](O)CCCCCCCCCCC)COC(=O)[C@H]([C@H](O)CCl)NC(=O)[C@H]([C@H](O)C(=O)O)NC1=O,MIC,Aspergillus fumigatus,10 µg/mL
same,MIC,Candida albicans [1],10 µg/mL
same,ED50,Candida albicans [2],< 5 mg/kg
same,MIC,Cryptococcus neoformans,< 0.01 µg/mL
C/C=C1\NC(=O)[C@H]([C@H](C)O)NC(=O)[C@H](CCN)NC(=O)[C@H](CCCCN)NC(=O)[C@H](CC(=O)NCCCCC)NC(=O)[C@@H](CCN)NC(=O)[C@@H](NC(=O)C[C@H](O)CCCCCCCCCCC)COC(=O)[C@H]([C@H](O)CCl)NC(=O)[C@H]([C@H](O)C(=O)O)NC1=O,MIC,Aspergillus fumigatus,> 20 µg/mL
same,MIC,Candida albicans [1],0.312 µg/mL
same,ED50,Candida albicans [2],8.5 mg/kg
same,MIC,Cryptococcus neoformans,< 0.01 µg/mL
C/C=C1\NC(=O)[C@H]([C@H](C)O)NC(=O)[C@H](CCN)NC(=O)[C@H](CCCCN)NC(=O)[C@H](CC(=O)NCCCCCCN(C)C)NC(=O)[C@@H](CCN)NC(=O)[C@@H](NC(=O)C[C@H](O)CCCCCCCCCCC)COC(=O)[C@H]([C@H](O)CCl)NC(=O)[C@H]([C@H](O)C(=O)O)NC1=O,MIC,Aspergillus fumigatus,20 µg/mL
same,MIC,Candida albicans [1],5 µg/mL
same,ED50,Candida albicans [2],< 5 mg/kg
same,MIC,Cryptococcus neoformans,< 0.01 µg/mL
C/C=C1\NC(=O)[C@H]([C@H](C)O)NC(=O)[C@H](CCN)NC(=O)[C@H](CCCCN)NC(=O)[C@H](CC(=O)NCCCCCCCN(C)C)NC(=O)[C@@H](CCN)NC(=O)[C@@H](NC(=O)C[C@H](O)CCCCCCCCCCC)COC(=O)[C@H]([C@H](O)CCl)NC(=O)[C@H]([C@H](O)C(=O)O)NC1=O,MIC,Aspergillus fumigatus,> 20 µg/mL
same,MIC,Candida albicans [1],10 µg/mL
same,ED50,Candida albicans [2],< 4 mg/kg
same,MIC,Cryptococcus neoformans,< 0.01 µg/mL
C/C=C1\NC(=O)[C@H]([C@H](C)O)NC(=O)[C@H](CCN)NC(=O)[C@H](CCCCN)NC(=O)[C@H](CC(=O)NCCCC)NC(=O)[C@@H](CCN)NC(=O)[C@@H](NC(=O)C[C@H](O)CCCCCCCCCCC)COC(=O)[C@H]([C@H](O)CCl)NC(=O)[C@H]([C@H](O)C(=O)O)NC1=O,MIC,Aspergillus fumigatus,20 µg/mL
same,MIC,Candida albicans [1],5 µg/mL
same,ED50,Candida albicans [2],5.9 mg/kg
same,MIC,Cryptococcus neoformans,< 0.01 µg/mL
C/C=C1\NC(=O)[C@H]([C@H](C)O)NC(=O)[C@H](CCN)NC(=O)[C@H](CCCCN)NC(=O)[C@H](CC(=O)NC)NC(=O)[C@@H](CCN)NC(=O)[C@@H](NC(=O)C[C@H](O)CCCCCCCCCCC)COC(=O)[C@H]([C@H](O)CCl)NC(=O)[C@H]([C@H](O)C(=O)O)NC1=O,MIC,Aspergillus fumigatus,> 20 µg/mL
same,MIC,Candida albicans [1],5 µg/mL
same,ED50,Candida albicans [2],7.4 mg/kg
same,MIC,Cryptococcus neoformans,0.312 µg/mL
C/C=C1\NC(=O)[C@H]([C@H](C)O)NC(=O)[C@H](CCN)NC(=O)[C@H](CCCCN)NC(=O)[C@H](CC(=O)NCCN(CC)CC)NC(=O)[C@@H](CCN)NC(=O)[C@@H](NC(=O)C[C@H](O)CCCCCCCCCCC)COC(=O)[C@H]([C@H](O)CCl)NC(=O)[C@H]([C@H](O)C(=O)O)NC1=O ({Tetradecanoyl(3R-OH)}-S[dDab]D(X1)K[Dab][aThr][Dhb][Asp(3S-OH)][Thr(4-Cl)]; ester 1-C),MIC,Aspergillus fumigatus,10 µg/mL
same,MIC,Candida albicans [1],10 µg/mL
same,ED50,Candida albicans [2],4.9 mg/kg
same,MIC,Cryptococcus neoformans,< 0.01 µg/mL
C/C=C1\NC(=O)[C@H]([C@H](C)O)NC(=O)[C@H](CCN)NC(=O)[C@H](CCCCN)NC(=O)[C@H](CC(=O)NCCCCCC)NC(=O)[C@@H](CCN)NC(=O)[C@@H](NC(=O)C[C@H](O)CCCCCCCCCCC)COC(=O)[C@H]([C@H](O)CCl)NC(=O)[C@H]([C@H](O)C(=O)O)NC1=O,MIC,Aspergillus fumigatus,> 20 µg/mL
same,MIC,Candida albicans [1],5 µg/mL
same,ED50,Candida albicans [2],> 12 mg/kg
same,MIC,Cryptococcus neoformans,0.156 µg/mL
C/C=C1\NC(=O)[C@H]([C@H](C)O)NC(=O)[C@H](CCN)NC(=O)[C@H](CCCCN)NC(=O)[C@H](CC(=O)NCCCCN(C)C)NC(=O)[C@@H](CCN)NC(=O)[C@@H](NC(=O)C[C@H](O)CCCCCCCCCCC)COC(=O)[C@H]([C@H](O)CCl)NC(=O)[C@H]([C@H](O)C(=O)O)NC1=O,MIC,Aspergillus fumigatus,5 µg/mL
same,MIC,Candida albicans [1],20 µg/mL
same,ED50,Candida albicans [2],< 5 mg/kg
same,MIC,Cryptococcus neoformans,< 0.01 µg/mL
C/C=C1\NC(=O)[C@H]([C@H](C)O)NC(=O)[C@H](CCN)NC(=O)[C@H](CCCCN)NC(=O)[C@H](CC(=O)NCC(=O)OC)NC(=O)[C@@H](CCN)NC(=O)[C@@H](NC(=O)C[C@H](O)CCCCCCCCCCC)COC(=O)[C@H]([C@H](O)CCl)NC(=O)[C@H]([C@H](O)C(=O)O)NC1=O ({Tetradecanoyl(3R-OH)}-S[dDab]D([Gly-OMe])K[Dab][aThr][Dhb][Asp(3S-OH)][Thr(4-Cl)]; ester 1-C),MIC,Aspergillus fumigatus,20 µg/mL
same,MIC,Candida albicans [1],1 µg/mL
same,ED50,Candida albicans [2],< 5 mg/kg
same,MIC,Cryptococcus neoformans,0.01 µg/mL
C/C=C1\NC(=O)[C@H]([C@@H](C)O)NC(=O)[C@H](CCN)NC(=O)[C@H](CCCCN)NC(=O)[C@H](CC(=O)N[C@@H](Cc2c[nH]cn2)C(=O)OC)NC(=O)[C@@H](CCN)NC(=O)[C@@H](NC(=O)C[C@H](O)CCCCCCCCCCC)COC(=O)[C@H]([C@H](O)CCl)NC(=O)[C@H]([C@H](O)C(=O)O)NC1=O,MIC,Aspergillus fumigatus,20 µg/mL
same,MIC,Candida albicans [1],0.312 µg/mL
same,ED50,Candida albicans [2],< 5 mg/kg
same,MIC,Cryptococcus neoformans,< 0.01 µg/mL
C/C=C1\NC(=O)[C@H]([C@H](C)O)NC(=O)[C@H](CCN)NC(=O)[C@H](CCCCN)NC(=O)[C@H](CC(=O)N(C)C)NC(=O)[C@@H](CCN)NC(=O)[C@@H](NC(=O)C[C@H](O)CCCCCCCCCCC)COC(=O)[C@H]([C@H](O)CCl)NC(=O)[C@H]([C@H](O)C(=O)O)NC1=O,MIC,Aspergillus fumigatus,10 µg/mL
same,MIC,Candida albicans [1],10 µg/mL
same,ED50,Candida albicans [2],< 4.5 mg/kg
same,MIC,Cryptococcus neoformans,< 0.01 µg/mL
C/C=C1\NC(=O)[C@H]([C@H](C)O)NC(=O)[C@H](CCN)NC(=O)[C@H](CCCCN)NC(=O)[C@H](CC(=O)N(C)CCN(C)C)NC(=O)[C@@H](CCN)NC(=O)[C@@H](NC(=O)C[C@H](O)CCCCCCCCCCC)COC(=O)[C@H]([C@H](O)CCl)NC(=O)[C@H]([C@H](O)C(=O)O)NC1=O,MIC,Aspergillus fumigatus,20 µg/mL
same,MIC,Candida albicans [1],5 µg/mL
same,ED50,Candida albicans [2],4 mg/kg
same,MIC,Cryptococcus neoformans,< 0.01 µg/mL
C/C=C1\NC(=O)[C@H]([C@@H](C)O)NC(=O)[C@H](CCN)NC(=O)[C@H](CCCCN)NC(=O)[C@H](CC(=O)N[C@@H](Cc2ccccc2)C(=O)OC)NC(=O)[C@@H](CCN)NC(=O)[C@@H](NC(=O)C[C@H](O)CCCCCCCCCCC)COC(=O)[C@H]([C@H](O)CCl)NC(=O)[C@H]([C@H](O)C(=O)O)NC1=O,MIC,Aspergillus fumigatus,> 20 µg/mL
same,MIC,Candida albicans [1],1.25 µg/mL
same,ED50,Candida albicans [2],> 15 mg/kg
same,MIC,Cryptococcus neoformans,1.25 µg/mL
C/C=C1\NC(=O)[C@H]([C@H](C)O)NC(=O)[C@H](CCN)NC(=O)[C@H](CCCCN)NC(=O)[C@H](CC(=O)NCCC(C)C)NC(=O)[C@@H](CCN)NC(=O)[C@@H](NC(=O)C[C@H](O)CCCCCCCCCCC)COC(=O)[C@H]([C@H](O)CCl)NC(=O)[C@H]([C@H](O)C(=O)O)NC1=O,MIC,Aspergillus fumigatus,> 20 µg/mL
same,MIC,Candida albicans [1],0.312 µg/mL
same,ED50,Candida albicans [2],10.9 mg/kg
same,MIC,Cryptococcus neoformans,< 0.01 µg/mL
C/C=C1\NC(=O)[C@H]([C@H](C)O)NC(=O)[C@H](CCN)NC(=O)[C@H](CCCCN)NC(=O)[C@H](CC(=O)NCC)NC(=O)[C@@H](CCN)NC(=O)[C@@H](NC(=O)C[C@H](O)CCCCCCCCCCC)COC(=O)[C@H]([C@H](O)CCl)NC(=O)[C@H]([C@H](O)C(=O)O)NC1=O,MIC,Aspergillus fumigatus,20 µg/mL
same,MIC,Candida albicans [1],0.625 µg/mL
same,MIC,Cryptococcus neoformans,0.156 µg/mL
